From ChEMBL document CHEMBL2331165, “Semisynthesis and myocardial activity of thaliporphine N-homologues” (2013)
Calls of active or inactive are those of the source. No cut-off for these calls is given here.

Tests used:
[1] = Myocardial activity in Wistar-Kyoto rat right ventricle exposed to electrical stimulation driven at 2 Hz assessed as muscle contraction at 30 uM relative to untreated control; format: functional, Muscle tissue
How it was run: (§1)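 Left atrial and right ventricular strips from male Wistar-Kyoto rats, electrically driven, in Tyrode's solution gassed with CO2−O2 (1:19) at 36 ± 0.2 °C. Optimal preload 0.5−1.0 g for maximal developed tension. Contraction recorded by force displacement transducer and expressed as % of the pre-treatment control. Means from four to five experiments.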

[2] = Myocardial activity in Wistar-Kyoto rat right atrium exposed to electrical stimulation driven at 2 Hz assessed as muscle contraction at 30 uM relative to untreated control; format: functional, Muscle tissue
[3] = Myocardial activity in Wistar-Kyoto rat right atrium exposed to electrical stimulation driven at 2 Hz assessed as muscle contraction at 10 uM relative to untreated control; format: functional, Muscle tissue
[4] = Myocardial activity in Wistar-Kyoto rat left atrium exposed to electrical stimulation driven at 2 Hz assessed as muscle contraction at 3 uM relative to untreated control; format: functional, Muscle tissue; how it was run: as §1
Heart [5] = assay: Myocardial activity in Wistar-Kyoto rat heart assessed as heart rate level at 3 uM relative to untreated control; format: functional
How it was run: (§2)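 Right atria from male Wistar-Kyoto rat hearts in an organ bath of Tyrode's solution gassed with CO2−O2 (1:19) at 36 ± 0.2 °C. Spontaneous beating rate recorded and expressed as % of the pre-treatment control. Means from four to five experiments.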

[6] = Myocardial activity in Wistar-Kyoto rat right ventricle exposed to electrical stimulation driven at 2 Hz assessed as muscle contraction at 3 uM relative to untreated control; format: functional, Muscle tissue; how it was run: as §1
Heart [7] = assay: Myocardial activity in Wistar-Kyoto rat heart assessed as heart rate level at 30 uM relative to untreated control; format: functional; how it was run: as §2
[8] = Myocardial activity in Wistar-Kyoto rat left atrium exposed to electrical stimulation driven at 2 Hz assessed as muscle contraction at 10 uM relative to untreated control; format: functional, Muscle tissue; how it was run: as §1
[9] = Myocardial activity in Wistar-Kyoto rat right ventricle exposed to electrical stimulation driven at 2 Hz assessed as muscle contraction at 10 uM relative to untreated control; format: functional, Muscle tissue; how it was run: as §1
Heart [10] = assay: Myocardial activity in Wistar-Kyoto rat heart assessed as heart rate level at 10 uM relative to untreated control; format: functional; how it was run: as §2
[11] = Myocardial activity in Wistar-Kyoto rat left atrium exposed to electrical stimulation driven at 2 Hz assessed as muscle contraction at 30 uM relative to untreated control; format: functional, Muscle tissue; how it was run: as §1
[12] = Myocardial activity in Wistar-Kyoto rat right atrium exposed to electrical stimulation driven at 2 Hz assessed as muscle contraction at 3 uM relative to untreated control; format: functional, Muscle tissue
Rattus norvegicus [13] = organism: Rattus norvegicus; assay: Positive inotropic effect in Wistar-Kyoto rat left atrium exposed to electrical stimulation driven at 2 Hz assessed as muscle contraction at 3 to 30 uM in presence of 1 uM verapamil relative to untreated control; format: functional, tissue-based; conditions: Cardiac atrium
Rattus norvegicus [14] = organism: Rattus norvegicus; assay: Positive inotropic effect in Wistar-Kyoto rat left atrium exposed to electrical stimulation driven at 2 Hz assessed as muscle contraction at 3 to 30 uM in presence of 1 uM prazosin relative to untreated control; format: functional, tissue-based; conditions: Cardiac atrium
Rattus norvegicus [15] = organism: Rattus norvegicus; assay: Positive inotropic effect in Wistar-Kyoto rat left atrium exposed to electrical stimulation driven at 2 Hz assessed as muscle contraction at 3 to 30 uM in presence of 3 uM atenolol relative to untreated control; format: functional, tissue-based; conditions: Cardiac atrium

Compound	Activity [1]	Activity [2]	Activity [3]	Activity [4]	Activity (Heart [5])	Activity [6]	Activity (Heart [7])	Activity [8]	Activity [9]	Activity (Heart [10])	Activity [11]	Activity [12]	Activity (Rattus norvegicus [13])	Activity (Rattus norvegicus [14])	Activity (Rattus norvegicus [15])
COc1cc2c(cc1OC)-c1c(O)c(OC)cc3c1[C@@H](C2)N(C)CC3	72%	129%	121%	106%	92%	93%	69%	103%	80%	85%	100%	106%	–	–	–
CCCN1CCc2cc(OC)c(O)c3c2[C@H]1Cc1cc(OC)c(OC)cc1-3	96%	141%	131%	101%	88%	100%	68%	105%	100%	79%	99%	121%	–	–	–
CCCN1CCc2cc(OC)c(O)c3c2[C@@H]1Cc1cc(OC)c(OC)cc1-3	75%	103%	103%	99%	91%	95%	61%	90%	85%	80%	74%	103%	–	–	–
COc1cc2c(cc1OC)-c1c(O)c(OC)cc3c1[C@H](C2)NCC3	90%	117%	99%	94%	91%	102%	61%	93%	96%	78%	89%	99%	–	–	–
COc1cc2c(cc1OC)-c1c(O)c(OC)cc3c1[C@H](C2)N(C)CC3	163%	180%	140%	110%	92%	125%	82%	180%	154%	86%	243%	104%	Active	Active	Active
COc1cc2c(cc1OC)-c1c(O)c(OC)cc3c1[C@@H](C2)NCC3	120%	105%	103%	103%	100%	108%	79%	104%	111%	96%	105%	101%	–	–	–
CCN1CCc2cc(OC)c(O)c3c2[C@@H]1Cc1cc(OC)c(OC)cc1-3	111%	162%	127%	105%	97%	100%	84%	122%	108%	97%	131%	93%	–	–	–
